Paper PMC4554820 (Bioorganic & medicinal chemistry, 2015)
Entries after “also recorded” stand apart in the source; their conditions may differ. Where a name gives a salt, the structure may show the parent alone. Read-outs that look alike come from different tables or passages of the source.

Tests used:
GAPDH [1] = target: T1, GAPDH (Oryctolagus cuniculus, UniProt P46406); conditions: HPLC-HRMS, cited from earlier work; for Products, GAPDH tryptic peptide V233-R246: comparison/previous work
[2] = assay type: physicochemical; conditions: for t1/2 (min) in 1:1 MeOH : 0.1 N NaOH / k (min^−1) in 1:1 MeOH : PBS / k (min^−1) in 1:1 MeOH : 0.1 N NaOH: decomposition; for k (min^−1) in 1:1 MeOH : PBS: 1:1 MeOH:PBS (100 mM, pH 7.4), room temperature
Summary of the method: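 The test compound in MeOH (1 mL) was mixed with 1 mL of 100 mM PBS pH 7.4 or 0.1 M NaOH in a sealed cuvette at rt. Loss of absorbance at 667 nm was read every 15 min for 10 h. Rate constants and half-lives came from the exponential decay.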

[3] = test system: porcine liver esterase (PLE); assay: Kinetic UV-vis decomposition in the presence of porcine liver esterase; assay type: in vitro ADME; conditions: PBS buffer (3 % DMF) + PLE
[4] = Kinetic UV-vis decomposition in the presence of glutathione; assay type: physicochemical; conditions: PBS pH 7.4 + 2-fold GSH, room temperature
GAPDH [5] = target: T1, GAPDH; assay: Reversibility of GAPDH inhibition by DTT; assay type: biochemical; conditions: GAPDH incubated with compound 1 hr, then DTT (10 mM) 1 hr
GAPDH [6] = target: T1, GAPDH; assay: HPLC-HRMS assay of GAPDH modification; assay type: biochemical; conditions: incubated 1 hr rt, tryptic digestion
Summary of the method: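 Lyophilised GAPDH dissolved in 100 mM PBS pH 7.4, concentration set by A280 (ε 14600 M⁻¹cm⁻¹). Protein 100 µM final with test compound 1 mM final (added from MeOH stock) in water, 1 h rt. Trypsin digest (20:1 ratio) at 37 °C for 17 h, then diluted to 10 µM peptide. C18 LC with 0.1% formic acid water/MeOH gradient (5–95% over 10 min). Orbitrap HRMS, positive ESI. No-compound control.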

[7] = test system: human platelet aggregation induced by ADP; assay: Platelet aggregation inhibition; assay type: cell-based; conditions: PRP, ADP 5 μM
Summary of the method: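 Human PRP came from blood spun at 100 g for 10 min, and PPP from PRP spun at 4500 g for 10 min. PRP or PPP plus CaCl₂ (2 mM) went into wells. The test compound (100, 75, 50, 10 µM) was added for 20 min at rt, then ADP 5 µM. Light transmission was read every 20 s with double-orbital agitation and normalised to PPP = 100% and PRP = 0%.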

[8] = test system: human platelet activation induced by (ADP); assay: Platelet activation inhibition; assay type: cell-based; conditions: for platelet activation inhibition: PRP, ADP 5 μM
[9] = PBS buffer, pH = 7.6; cited from earlier work
[10] = 1:1 MeOH:phosphate buffered saline, pH 7.4

T1 sequence (P46406 whole entry): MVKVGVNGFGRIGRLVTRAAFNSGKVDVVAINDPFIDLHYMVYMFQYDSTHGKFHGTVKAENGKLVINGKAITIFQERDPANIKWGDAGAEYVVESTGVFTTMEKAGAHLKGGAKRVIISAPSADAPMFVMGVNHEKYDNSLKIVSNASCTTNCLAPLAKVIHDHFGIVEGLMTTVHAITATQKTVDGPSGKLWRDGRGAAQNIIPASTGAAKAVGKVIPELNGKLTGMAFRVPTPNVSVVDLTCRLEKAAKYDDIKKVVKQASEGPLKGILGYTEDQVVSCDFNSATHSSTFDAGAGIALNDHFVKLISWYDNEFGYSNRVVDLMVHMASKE

| half-life at 30 mM [2, 10] [h] | t1/2 (min) in PBS + 2-fold GSH [4] [min] | % of GAPDH activity restored by the addition of DTT (GAPDH [5]) [%] | Structure (SMILES) | Products, GAPDH tryptic peptide V233-R246 (GAPDH [1]) | k (min^−1) in 1:1 MeOH : PBS [2] [min⁻¹] | k (min^−1) in PBS + 2-fold GSH [4] [min⁻¹] | also measured |
| --- | --- | --- | --- | --- | --- | --- | --- |
| – | – | – | CC(=O)OC1(N=O)CCCCC1 [Compound 1, 1-nitrosocyclohexyl acetate] | sulfinic acid as a major product | – | – | – |
| – | – | – | [Na+].[Na+].[O-][N+]([O-])=NO [AS, Angeli’s salt (Na2N2O3, AS)] | sulfinamide as a major product and sulfinic acid as a minor product; also recorded: Sulfinamide; RSONH2; also recorded: Sulfinic acid; RSOOH | – | – | Products, GAPDH tryptic peptide I144-K160 (GAPDH [1]; comparison): Internal disulfide; RSSR |
| 13 | 65 | 22 | CC(=O)OC1(N=O)CCOCC1 [Compound 4, 4-Nitrosotetrahydro-2H-pyran-4-yl acetate] | – | 0.00089 | 0.011 | half-life at 30 mM ([2]; 1:1 MeOH:0.1 N NaOH): 0.2 h; k (min^−1) in 1:1 MeOH : 0.1 N NaOH ([2]; 1:1 MeOH:0.1 N NaOH): 0.057 min⁻¹ |
| 31.7 | 99 | – | CC(C)(C)C(=O)OC1(N=O)CCOCC1 [Compound 5, 4-Nitrosotetrahydro-2H-pyran-4-yl pivalate] | – | 0.00036 | 0.007 | half-life at 30 mM ([2]; 1:1 MeOH:0.1 N NaOH): 31.2 h; k (min^−1) in 1:1 MeOH : 0.1 N NaOH ([2]; 1:1 MeOH:0.1 N NaOH): 0.00037 min⁻¹ |
| 2 | 12 | 9 | CC(Cl)(Cl)C(=O)OC1(N=O)CCOCC1 [Compound 7, 4-Nitrosotetrahydro-2H-pyran-4-yl 2,2-dichloropropanoate] | – | 0.0058 | 0.0578 | t1/2 (min) in 1:1 MeOH : 0.1 N NaOH ([2]; 1:1 MeOH:0.1 N NaOH): decompose immediately and Fast; decomposition rate constant k with PLE [3]: 0.03 min⁻¹; Products, GAPDH tryptic peptide I144-K160 (GAPDH [6]): Internal disulfide; RSSR; Products, GAPDH tryptic peptide V233-R246 (GAPDH [6]): Sulfinamide; RSONH2; also recorded: Sulfinic acid; RSOOH |
| – | – | – | O=NC1(OC(=O)C(F)(F)F)CCCCC1 [Compound 2, 1-nitrosocyclohexyl trifluoroacetate] | sulfinamide as a major product and sulfinic acid as a minor product | – | – | t1/2 of HNO release [9]: 121 milliseconds (ms) |

| Structure (SMILES) | half-life at 30 mM [2, 10] [h] | t1/2 (min) in PBS + 2-fold GSH [4] [min] | % of GAPDH activity restored by the addition of DTT (GAPDH [5]) [%] | Products, GAPDH tryptic peptide V233-R246 (GAPDH [1]) | k (min^−1) in 1:1 MeOH : PBS [2] [min⁻¹] | k (min^−1) in PBS + 2-fold GSH [4] [min⁻¹] | also measured |
| --- | --- | --- | --- | --- | --- | --- | --- |
| O=NC1(OC(=O)C(Cl)(Cl)Cl)CCOCC1 [Compound 6, 4-Nitrosotetrahydro-2H-pyran-4-yl 2,2,2-trichloroacetate] | 0.833 | 4 | 19 | – | 0.014 | 0.173 | t1/2 (min) in 1:1 MeOH : 0.1 N NaOH ([2]; 1:1 MeOH:0.1 N NaOH): decompose immediately and Fast; decomposition rate constant k with PLE [3]: 0.087 min⁻¹; Products, GAPDH tryptic peptide I144-K160 (GAPDH [6]): Internal disulfide; RSSR; Products, GAPDH tryptic peptide V233-R246 (GAPDH [6]): Sulfinamide; RSONH2; also recorded: Sulfinic acid; RSOOH; inhibition of platelet aggregation ([7]; 10 μM, compared with positive control (PRP + ADP)): no effect; inhibition of platelet aggregation ([7]; 100 μM, 20 min incubation rt): Complete inhibition; inhibition of platelet aggregation ([7]; 50 and 75 μM): intermediate activities; platelet activation inhibition ([8]; 1 μM): lower activity; inhibition of expression of the activated marker (CD62P) ([8]; 10 μM, PRP incubated with ADP (2 μM)): 83%; platelet activation inhibition ([8]; 100, 75, 50, and 10 μM): potent and similar effect |
